Data on 22 compounds can be found in ChEMBL document CHEMBL4261550, “Triazolopyrimidines identified as reversible myeloperoxidase inhibitors” (Medchemcomm, 2017).

Structures are written as SMILES. Active and inactive are the calls of the source. No cut-off for these calls is given here.

As a reminder, the IC50 is the concentration that gives 50% inhibition. As a reminder, the inhibition is the percentage by which the read-out fell short of the control.

The target of data set [1] is T1, Myeloperoxidase (Homo sapiens, UniProt P05164).
T1 sequence (P05164 whole entry): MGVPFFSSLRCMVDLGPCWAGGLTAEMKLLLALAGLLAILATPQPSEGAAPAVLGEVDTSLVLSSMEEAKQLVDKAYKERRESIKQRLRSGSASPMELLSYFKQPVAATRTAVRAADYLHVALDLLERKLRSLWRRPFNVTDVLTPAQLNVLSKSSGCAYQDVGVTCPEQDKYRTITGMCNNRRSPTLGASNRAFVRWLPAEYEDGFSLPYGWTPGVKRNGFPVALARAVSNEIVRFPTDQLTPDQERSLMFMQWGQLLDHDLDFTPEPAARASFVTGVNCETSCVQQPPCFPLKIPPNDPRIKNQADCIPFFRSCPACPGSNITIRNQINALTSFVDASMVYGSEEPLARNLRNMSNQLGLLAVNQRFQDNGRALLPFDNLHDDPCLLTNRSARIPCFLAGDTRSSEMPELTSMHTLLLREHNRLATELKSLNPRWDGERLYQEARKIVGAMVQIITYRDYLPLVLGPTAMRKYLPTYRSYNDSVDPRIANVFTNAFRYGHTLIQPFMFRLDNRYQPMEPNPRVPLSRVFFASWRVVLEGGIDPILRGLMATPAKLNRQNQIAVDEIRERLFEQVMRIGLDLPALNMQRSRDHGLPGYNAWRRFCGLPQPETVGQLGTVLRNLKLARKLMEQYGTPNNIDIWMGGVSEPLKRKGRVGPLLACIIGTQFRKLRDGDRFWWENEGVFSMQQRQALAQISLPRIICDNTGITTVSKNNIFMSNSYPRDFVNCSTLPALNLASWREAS
Kind of data set: Inhibition of human MPO assessed as reduction in enzyme-mediated chlorination by measuring reduction in HOCl formation preincubated for 10 mins followed by H2O2/NaCl addition and measured at 30 secs time interval for 5 mins by APF dye based fluorescence assay.

The target of data set [2] is T1, Myeloperoxidase. The data set can be described thus: Inhibition of MPO in human neutrophils assessed as reduction in PMA-stimulated HOCl production incubated for 3 mins and measured for 25 mins by luminol reagent based luminescence assay. In outline: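 Neutrophils from healthy donors isolated by dextran sedimentation then Ficoll-Paque, resuspended in HBSS; 1.106 cells/mL stimulated with 100 nM PMA; inhibitor 22 μM down to 1 nM (1:3, 10 doses) in 10% ethanol/50% PEG/40% water, 3 min at rt; luminol 100 μM final, read 25 min at 37 °C; rate taken from initial linear region.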

Data set [3] concerns the target T1, Myeloperoxidase. Kind of data set: Inhibition of human MPO assessed as reduction in enzyme-mediated chlorination by measuring reduction in HOCl formation in presence of H2O2/NaCl measured at 30 secs time interval for 5 mins by APF dye based fluorescence assay.
Data set [4] is described as follows: Hypochlorus scavenging activity at 10 uM in presence of sodium hypochlorite after 15 mins by APF dye based fluorescence assay relative to control. Type of data set: functional. Put shortly: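 NaOCl-scavenger counterscreen in 1536-well format: 50 μM NaOCl in place of MPO with APF reagent, compound 10 μM final; fluorescence intensity read after 15 min incubation; ≥20% loss of fluorescence flagged as interference.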

The nature of data set [5]: Redox activity assessed as conversion of resazurin reagent to resorufin at 10 uM after 30 mins by fluorescence assay relative to control. Type of data set: physicochemical. The note with it: 0.5 h. Put shortly: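 Redox counterscreen: compound 10 μM final incubated with 5 μM resazurin reagent (final) 30 min; fluorescence intensity read; normalized to a reactive styrylpyrimidotriazinedione standard at 10 μM as 100%.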
(In general: Resazurin is reduced to fluorescent resorufin, in cell work by metabolically active cells.)

A further data set concerns the target T2, Thyroid peroxidase (Homo sapiens, UniProt P07202).
T2 sequence (P07202 whole entry): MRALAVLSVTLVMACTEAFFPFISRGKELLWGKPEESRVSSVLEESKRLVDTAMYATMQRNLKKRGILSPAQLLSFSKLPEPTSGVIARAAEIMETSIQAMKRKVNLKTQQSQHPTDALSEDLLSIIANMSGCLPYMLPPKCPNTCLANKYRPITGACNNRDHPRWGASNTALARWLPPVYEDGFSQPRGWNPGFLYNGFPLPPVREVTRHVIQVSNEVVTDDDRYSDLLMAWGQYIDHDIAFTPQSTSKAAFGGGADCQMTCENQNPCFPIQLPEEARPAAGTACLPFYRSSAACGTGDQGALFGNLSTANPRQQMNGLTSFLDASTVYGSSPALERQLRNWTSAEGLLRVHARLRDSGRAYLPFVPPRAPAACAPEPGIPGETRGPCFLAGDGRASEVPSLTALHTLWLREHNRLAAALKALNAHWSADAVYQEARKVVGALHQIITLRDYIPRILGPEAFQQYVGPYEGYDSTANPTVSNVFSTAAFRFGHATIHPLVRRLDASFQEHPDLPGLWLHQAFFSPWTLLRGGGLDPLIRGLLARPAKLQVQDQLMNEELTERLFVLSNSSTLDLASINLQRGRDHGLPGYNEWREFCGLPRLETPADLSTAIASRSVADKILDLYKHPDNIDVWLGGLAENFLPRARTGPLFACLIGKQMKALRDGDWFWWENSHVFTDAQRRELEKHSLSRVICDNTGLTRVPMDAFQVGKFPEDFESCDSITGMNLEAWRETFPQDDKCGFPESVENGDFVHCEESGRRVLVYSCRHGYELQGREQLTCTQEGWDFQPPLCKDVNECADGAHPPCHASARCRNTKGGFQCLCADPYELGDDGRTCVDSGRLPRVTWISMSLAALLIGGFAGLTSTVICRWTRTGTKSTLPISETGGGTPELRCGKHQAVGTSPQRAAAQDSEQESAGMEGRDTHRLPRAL
Kind of data set: Inhibition of recombinant human C-terminal His6-tagged TPO (15 to 839 residues) expressed in baculovirus infected insect cells assessed as reduction in H2O2-catalyzed 3,5-iodo tyrosine formation using 3-iodotyrosine and potassium iodide preincubated for 10 mins followed by 3,5-iodo tyrosine/potassium iodide/H2O2 addition and measured after 15 mins. Put shortly:
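TPO residues 15–839 with C-terminal His6, baculovirus/T. ni expressed, purified by Ni affinity, anion exchange and size exclusion; 4.0 nM in 100 mM KPi pH 7.4, 10 min rt preincubation with inhibitor; then 400 μM KI/240 μM 3-iodotyrosine mix and 20 μM H2O2 (added solutions); 3,5-iodotyrosine formation monitored.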

In data set [6] the target is T3, Myeloperoxidase (Homo sapiens) (UniProt P05164).
T3 sequence (whole entry): T1 sequence (P05164 whole entry)
The data set can be described thus: Inhibition of human MPO assessed as reduction in enzyme-mediated chlorination by measuring reduction in HOCl formation at 10 uM preincubated for 10 mins followed by H2O2/NaCl addition and measured at 30 secs time interval for 5 mins by APF dye based fluorescence assay relative to control. Put shortly:
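HTS APF chlorination, 1536-well: 1.75 nM human MPO with 20 μM H2O2 final, compound 10 μM final, preincubated 10 min; APF reagent added, fluorescence 485/535 nm read every 30 s for 5 min; slope normalized to DMSO (0%) and no-MPO wells (100% inhibition).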

Data set [7] has as its target T3, Myeloperoxidase (Homo sapiens). Kind of data set: Ratio of IC50 for human MPO chlorination preincubated for 10 mins to IC50 for human MPO chlorination without preincubation.
Data set [8] concerns the target T1, Myeloperoxidase. The data set can be described thus: Inhibition of human MPO peroxidase activity in presence of H2O2 measured at 30 secs time interval for 5 mins by amplex red reagent based fluorescence assay.
The target in data set [9] is T3, Myeloperoxidase (Homo sapiens). Kind of data set: Substrate activity at human MPO assessed as reversion of enzyme to resting state at 80 uM in presence of H2O2 by stopped flow assay. Put shortly:
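Stopped-flow at 25 °C: syringe 1 with 2 μM MPO and 5 μM H2O2 in phosphate buffer, syringe 2 with inhibitor and 5 μM H2O2; equal volumes rapidly mixed, spectra acquired in PDA mode to follow several MPO species; representative of numerous replicates.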

The target is the same in data set [10]. The data set can be described thus: Irreversible inhibition of human MPO peroxidase activity at 20 nM preincubated for up to 30 mins followed by H2O2 addition and 2 to 10 times compound dilution measured at 30 secs time interval for 5 mins by amplex red reagent based fluorescence assay. Put shortly: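 MPO (20 nM, phosphate buffer) was preincubated with inhibitor and 100 nM H2O2 for 2, 10, 20 and 30 min. Inhibitor was at 5x–10x the Amplex Red IC50 when that IC50 was > 1 μM, or 2–10x the enzyme concentration when it was < 1 μM. Controls were peroxide with 0.2% DMSO, and 4-hydroxybenzoic acid hydrazide. Unbound inhibitor was removed on a G50 spin column. Flow-through was assayed by Amplex Red, and the initial rate gave % activity remaining versus control. Runs were repeated with 100 mM NaCl and 150 μM L-methionine.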

For `Nc1nc(OCc2cccc(OC(F)F)c2)c2nn[nH]c2n1`, at Myeloperoxidase [1], the IC50 was found to be 0.2 µM. On to `COc1cccc(COc2nc(N)nc3[nH]nnc23)c1`, for which, on Myeloperoxidase [1], the IC50 turned out to be 0.49 µM.

Turning to `O=c1[nH]c(=S)n(C[C@H]2CCCO2)c2nc[nH]c12`, the IC50 was found to be 1 µM at Myeloperoxidase [2]; 0.056 µM at Myeloperoxidase [3]; 0.009 µM at Myeloperoxidase [1]; 3.9 µM at Thyroid peroxidase; 0.012 µM at Myeloperoxidase [8]. Further, the Activity in data set [4] was less than 20%; in data set [5] it was “Not Active”. Further, in [6], the inhibition amounted to 30%. For the same compound, the Ratio IC50 in [7] was 6.

With `CCNc1nc(OCc2ccccc2)c2nn[nH]c2n1`, the IC50 at Myeloperoxidase [1] was 2.9 µM. For `Nc1nc(OCc2ccccc2)c2[nH]cnc2n1` [6-O-BENZYLGUANINE], at Myeloperoxidase [1], the IC50 was greater than 13 µM. As to `Cc1ccccc1COc1nc(N)nc2[nH]nnc12`, the IC50 at Myeloperoxidase [1] came to 0.47 µM. As to `Nc1nc(OCc2ccc(F)cc2)c2nn[nH]c2n1`, the IC50 at Myeloperoxidase [1] was found to be 0.047 µM.

On to `Nc1nc(OCc2cccc(F)c2)c2nn[nH]c2n1`, for which the IC50 on Myeloperoxidase [1] came out at 0.04 µM. For the compound `N[C@@H](Cc1c[nH]c2ccccc12)C(=O)OCc1ccccc1`, the results for the IC50 at Myeloperoxidase [3], on Myeloperoxidase [1] and at Myeloperoxidase [8] were 0.11 µM, 0.2 µM and greater than 13 µM, respectively. Also, the Activity in data set [4] is less than 20%; in [5], “Not Active”. The outcome in data set [9] was Active. Besides, the inhibition in data set [6] was determined as 30%. As for `c1ccc(COc2ncnc3[nH]nnc23)cc1`, the IC50 on Myeloperoxidase [1] was greater than 13 µM. `Nc1nc(OCc2ccccc2)c2[nH]c(O)nc2n1`: the IC50 at Myeloperoxidase [1] is greater than 13 µM. In the case of `Oc1nc(OCc2ccccc2)c2nn[nH]c2n1`, the IC50 at Myeloperoxidase [1] was greater than 13 µM. Consider `Cn1nnc2c(OCc3ccccc3)nc(N)nc21`, for which the IC50 at Myeloperoxidase [1] is greater than 13 µM. In the case of `Nc1nc(Oc2ccccc2)c2nn[nH]c2n1`, on Myeloperoxidase [1], the IC50 was greater than 13 µM. On the same count and under the same terms, in the case of `Nc1nc(OCCc2ccccc2)c2nn[nH]c2n1` it was 0.63 µM; in that of `Nc1nc(OCc2ccccc2F)c2nn[nH]c2n1`, 0.078 µM. Still for that read-out and setting: in the case of `Nc1nc(OCc2cccc(Cl)c2)c2nn[nH]c2n1` it was 0.2 µM; in that of `Cc1ccc(COc2nc(N)nc3[nH]nnc23)cc1`, 0.51 µM; in that of `Nc1nc(OCc2ccc(C(F)(F)F)cc2)c2nn[nH]c2n1`, 0.14 µM. On the same count and under the same terms, in the case of `Nc1nc(OCc2ccccc2Cl)c2nn[nH]c2n1` it was 0.18 µM. Turning to `Nc1nc(OCc2ccccc2)c2cn[nH]c2n1`, the IC50 at Myeloperoxidase [1] is greater than 13 µM.

On to `NNC(=O)c1ccc(O)cc1`, for which the inhibition result in [10] was “Active”.
